# How the values were obtained:
# Glutamate NMDA receptor [1] = experiment: Inhibition of [3H]MK-801 binding to NMDA receptor by Conantokin-G (at a concentration range of 0.024-12.5 uM) stimulated by the compound at a concentration of 100 uM; assay type: protein-complex assay
# Glutamate NMDA receptor [2] = experiment: Ability to enhance [3H]MK-801 binding to NMDA receptors in rat forebrain membranes was calculated with respect to spermine; assay type: cell membranes, Membrane
# Summary of the method: (§1)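 Forebrains from adult male Sprague-Dawley rats (175–300 g) homogenized in 5 mM HEPES/4.5 mM Tris (pH 7.7). Membranes were washed extensively, including EDTA cycles, to remove endogenous glutamate, glycine and polyamines. About 100 μg protein was incubated with [3H]MK-801 (final 4–5 nM) and compound (1–1000 μM) for 2 h at room temperature under non-equilibrium conditions, then filtered over PEI-soaked GF/B. Nonspecific binding was taken with 100 μM phencyclidine. Efficacy is given as percent of the spermine-induced increase, ≥3 experiments.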
# [3] = molecular target: T1, Glutamate NMDA receptor (Rattus norvegicus) (UniProt P35439+Q00959+Q00960+Q00961+Q62645+Q8VHN2+Q9R1M7); experiment: Efficacy of compound in enhancing binding of [3H]MK-801 to NMDA receptors compared to spermine; assay type: protein-complex assay; summary of the method: as §1
# Glutamate NMDA receptor [4] = molecular target: Glutamate NMDA receptor
# [5] = molecular target: T1, Glutamate NMDA receptor (Rattus norvegicus); experiment: Efficacy in enhancing binding of [3H]- MK-801 to NMDA receptors compared to spermine; assay type: protein-complex assay; summary of the method: as §1
# Glutamate NMDA receptor [6] = experiment: Inhibition of [3H]MK-801 binding to NMDA receptor by Conantokin-G (with a concentration range of 0.024-12.5 uM) stimulated by the compound at a concentration of 100 uM; assay type: protein-complex assay
smiles,measurement,setting,value
NCC(=O)N1CCCN(C(=O)CN)CC1,IC50,Glutamate NMDA receptor [1],307 µM
same,EC50,Glutamate NMDA receptor [2],18 µM
same,Emax,[3],60%
NCCCNCCCCNCCCN [SPERMINE],EC50,Glutamate NMDA receptor [2],5.2 µM
same,Emax,[3],100%
same,IC50,Glutamate NMDA receptor [4],232 µM
NCCCN1CCCN(CCCN)CC1,Emax,[5],76%
same,EC50,Glutamate NMDA receptor [2],24.4 µM
NCCCN1CCN(CCCN)CC1,Emax,[5],80%
same,EC50,Glutamate NMDA receptor [2],50.1 µM
NCCCCN1CCN(CCCCN)CC1,Emax,[5],71%
same,EC50,Glutamate NMDA receptor [2],55.9 µM
C1CCN(CCCN2CCN(CCCN3CCCC3)CC2)C1,Emax,[5],64%
same,EC50,Glutamate NMDA receptor [2],45.9 µM
NCC(=O)N1CCN(C(=O)CN)CC1,Emax,[5],90%
same,EC50,Glutamate NMDA receptor [2],96.5 µM
NCCCC(=O)N1CCN(C(=O)CCCN)CC1,Emax,[5],45%
same,EC50,Glutamate NMDA receptor [2],239 µM
CNCCCCN1CCN(CCCCNC)CC1,IC50,Glutamate NMDA receptor [6],196 µM
same,Emax,[5],68%
same,EC50,Glutamate NMDA receptor [2],21.4 µM
CNCCCN1CCN(CCCNC)CC1,Emax,[5],81%
same,EC50,Glutamate NMDA receptor [2],35.3 µM
CN(C)CCCN1CCN(CCCN(C)C)CC1,Emax,[5],66%
same,EC50,Glutamate NMDA receptor [2],36.8 µM
CN(C)CCCCN1CCN(CCCCN(C)C)CC1,Emax,[5],84%
same,EC50,Glutamate NMDA receptor [2],77.5 µM
NCCCCN1CCCN(CCCCN)CC1,Emax,[5],76%
same,EC50,Glutamate NMDA receptor [2],37.5 µM
CN(C)CCN1CCN(CCN(C)C)CC1,Emax,[5],51%
same,EC50,Glutamate NMDA receptor [2],112 µM
NCCN1CCCN(CCN)CC1,Emax,[5],43%
same,EC50,Glutamate NMDA receptor [2],50.7 µM
CNCCN1CCN(CCNC)CC1,Emax,[5],50%
same,EC50,Glutamate NMDA receptor [2],64.5 µM

# From ChEMBL document CHEMBL1128668, “Synthesis of N,N'-substituted piperazine and homopiperazine derivatives with polyamine-like actions at N-methyl-D-aspartate receptors” (J Med Chem, 1995)
